Series [1] has as its target T1, Cytochrome P450 (Mycobacterium tuberculosis, UniProt A0A0T9WNE5).
T1 sequence (A0A0T9WNE5 whole entry): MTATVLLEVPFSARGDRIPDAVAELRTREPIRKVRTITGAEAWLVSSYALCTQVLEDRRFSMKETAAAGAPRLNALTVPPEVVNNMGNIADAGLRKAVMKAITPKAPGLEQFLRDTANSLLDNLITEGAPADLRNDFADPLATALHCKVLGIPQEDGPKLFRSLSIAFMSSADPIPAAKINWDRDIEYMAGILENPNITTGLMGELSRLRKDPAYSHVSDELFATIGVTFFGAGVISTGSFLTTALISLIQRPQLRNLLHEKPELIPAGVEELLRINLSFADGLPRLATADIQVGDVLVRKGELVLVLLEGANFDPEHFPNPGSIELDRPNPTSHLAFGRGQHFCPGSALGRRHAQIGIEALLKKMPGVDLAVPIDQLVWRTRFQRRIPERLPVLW
Description: Binding affinity to Mycobacterium tuberculosis CYP121 expressed in Escherichia coli HMS174 (DE3) by UV-visible scanning spectrophotometric analysis. In short, it runs like this:
(§1)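 Spectrophotometric titration of 3–4 µM CYP121 (untagged or N-terminal His6-tagged) at 25 °C in 100 mM potassium phosphate, 200 mM KCl, pH 7.8. Ligand in DMSO added stepwise from 0 µM until no further spectral change; spectra recorded 250–800 nm. Difference spectra taken against ligand-free enzyme, and peak-minus-trough ΔAmax plotted against [ligand]. KD obtained by hyperbolic fit, or Hill fit for sigmoidal data.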

Series [2] has as its target T1, Cytochrome P450. Kind of series: Stability in Mycobacterium tuberculosis assessed as CYP121-catalyzed turnover. It is filed as ADME.
Series [3] deals with T1, Cytochrome P450. Kind of series: Binding affinity to Mycobacterium tuberculosis Mycobacterium tuberculosis CYP121 expressed in Escherichia coli HMS174 (DE3) assessed as compound-adduct formation by measuring high spin complex by UV-visible scanning spectrophotometric analysis relative to control. More on the design: concentration or dose not given beside the values. The method, boiled down: (§2)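 Fraction of high-spin heme taken from UV-Vis titration spectra of CYP121 (untagged or His6-tagged; 3–4 µM, 25 °C, 100 mM potassium phosphate, 200 mM KCl, pH 7.8). %HS calculated from absorbances at 415 and 393 nm using LS and HS extinction coefficients.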

Series [4] addresses T1, Cytochrome P450. Kind of series: Binding affinity to Mycobacterium tuberculosis CYP121 expressed in Escherichia coli HMS174 (DE3) assessed as compound-adduct formation by measuring high spin complex at 0.5 to 2 mM incubated for 20 mins by EPR Spectroscopic method (reference value: 0%). The method, boiled down: (§3)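 EPR samples contained 155 µM CYP121 (untagged or His6-tagged) in 100 mM HEPES, 100 mM KCl, pH 7.5, with ligand or DMSO at a final 0.5–2 mM depending on solubility. Samples were incubated 20 min at room temperature and briefly centrifuged before spectra were recorded; the high-spin heme signal was assessed.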

In series [5] the test system is Mycobacterium tuberculosis. Description: Antimycobacterial activity against Mycobacterium tuberculosis H37Rv assessed as reduction in bacterial growth after 7 days by resazurin based fluorescence assay. It is filed as functional. The following applies: 168 h. The method, boiled down: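 Mtb H37Rv grown in 7H9 with ADC to OD 0.6–0.8, then diluted to OD600 0.001 and added to 1:2 serial compound dilutions (usually from 100 µM; 0.1% DMSO). Incubated 7 days at 37 °C, then 0.05% w/v resazurin for 24 h at 37 °C. Fluorescence read at 590 nm, background subtracted, and survival expressed relative to untreated wells. Rifampicin served as positive control.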

The target in series [6] is T1, Cytochrome P450. Description: Binding affinity to Mycobacterium tuberculosis His6-tagged CYP121 by UV-visible scanning spectrophotometric analysis. The method, boiled down:
as §1

Series [7] deals with T1, Cytochrome P450. Kind of series: Binding affinity to Mycobacterium tuberculosis His6-tagged CYP121 assessed as compound-adduct formation by measuring high spin complex by UV-visible scanning spectrophotometric analysis relative to control. More on the design: concentration or dose not given beside the values. The method, boiled down: as §2
Series [8] concerns the target T1, Cytochrome P450. Kind of series: Binding affinity to Mycobacterium tuberculosis His6-tagged CYP121 assessed as compound-adduct formation by measuring high spin complex at 0.5 to 2 mM incubated for 20 mins by EPR Spectroscopic method (reference value: 0%). The method, boiled down:
as §3

The target of series [9] is T1, Cytochrome P450. Description: Binding affinity to Mycobacterium tuberculosis CYP121 expressed in Escherichia coli HMS174 (DE3) at 120 uM by UV-visible scanning spectrophotometric analysis.
Series [10] has as its target T1, Cytochrome P450. Kind of series: Potency index, ratio of cyclo(L-Tyrosine-L-tyrosine) Kd for binding affinity to Mycobacterium tuberculosis CYP121 expressed in Escherichia coli HMS174 (DE3) to test compound Kd for binding affinity to Mycobacterium tuberculosis His6-tagged CYP121 by UV-visible scanning spectrophotometric analysis.
In series [11] the target is T1, Cytochrome P450. Description: Potency index, ratio of cyclo(L-Tyrosine-L-tyrosine) Kd to test compound Kd for binding affinity to Mycobacterium tuberculosis CYP121 expressed in Escherichia coli HMS174 (DE3) by UV-visible scanning spectrophotometric analysis.

The structures appear in SMILES notation. pKd: −log10 of the molar value.

For the molecule `O=C1N[C@@H](Cc2ccccc2)C(=O)N[C@H]1Cc1ccccc1`, at Cytochrome P450 [1], the pKd is 5.62. The Stability entry on Cytochrome P450 [2] is “Stable”. The figures for the Activity at Cytochrome P450 [3] and on Cytochrome P450 [4] were 3% and 0%, respectively. Besides, the MIC in [5] was above 100 µM.

`O=C1N[C@@H](Cc2ccc(O)cc2)C(=O)N[C@H]1Cc1ccc(O)cc1`: the Activity at Cytochrome P450 [3] amounted to 52%; at Cytochrome P450 [4], 2.7%.

In turn, `O=C1N[C@@H](Cc2ccc(O)cc2)C(=O)N[C@H]1Cc1ccccc1` showed a pKd on Cytochrome P450 [1] of 4.09. Besides, at Cytochrome P450 [2], the Stability result is listed as “Stable”. Further, the Activity at Cytochrome P450 [3] worked out at 5%; on Cytochrome P450 [4], 1.4%. The MIC in series [5] is above 100 µM.

With `Cc1cc(O)cc(C)c1C[C@@H]1NC(=O)[C@H](Cc2ccc(O)cc2)NC1=O`, the pKd at Cytochrome P450 [6] was below 4.00. For the same molecule, the Stability result at Cytochrome P450 [2] is on record as “Stable”. The results for the Activity on Cytochrome P450 [7], on Cytochrome P450 [8] and on Cytochrome P450 [9] were 1%, 1.9% and “Not Active”, respectively. Moreover, in [5], the MIC is above 100 µM.

In the case of `O=C1N[C@@H](Cc2ccc(I)cc2)C(=O)N[C@H]1Cc1ccc(I)cc1`, on Cytochrome P450 [1], the negative-log Kd (pKd) is 6.14. At Cytochrome P450 [2], the Stability entry is “Stable”. Moreover, the Activity came to 3% at Cytochrome P450 [3] and 7.5% on Cytochrome P450 [4]. For the same molecule, the MIC in series [5] was above 100 µM. The Ratio entry at Cytochrome P450 [10] is listed as “<= 100”.

On Cytochrome P450 [1], `COc1ccc(C[C@@H]2NC(=O)[C@H](Cc3ccc(O)cc3)NC2=O)cc1` showed a pKd of 4.98. Also, the Stability entry on Cytochrome P450 [2] was “Stable”. The values for the Activity at Cytochrome P450 [3] and on Cytochrome P450 [4] were 61% and 64%, respectively. The MIC in series [5] is above 100 µM. Moreover, on Cytochrome P450 [11], the Ratio was determined as 3.

Consider `Cc1cc(C[C@@H]2NC(=O)[C@H](Cc3ccc(O)cc3)NC2=O)cc(C)c1O`, for which the pKd on Cytochrome P450 [6] is 4.82. The Stability entry on Cytochrome P450 [2] is “Stable”. Further, the Activity turned out to be 75% at Cytochrome P450 [7] and 62% on Cytochrome P450 [8]. For the same molecule, in series [5], the MIC is above 100 µM.

`Cc1cc(O)ccc1C[C@@H]1NC(=O)[C@H](Cc2ccc(O)cc2)NC1=O`: at Cytochrome P450 [6], the pKd was 4.40. Besides, on Cytochrome P450 [2], the Stability entry is reported as “Stable”. Further, the Activity was determined as 20% at Cytochrome P450 [7] and 0.6% at Cytochrome P450 [8]. For the same molecule, the minimal inhibitory concentration (MIC) in series [5] is above 100 µM.

Consider `O=C1N[C@@H](Cc2ccc(O)c(I)c2)C(=O)N[C@H]1Cc1ccc(O)c(I)c1`, for which the pKd at Cytochrome P450 [1] is 6.35. Also, the Stability result on Cytochrome P450 [2] was “Stable”. The Activity at Cytochrome P450 [3] and at Cytochrome P450 [4] was 100% each time. The MIC in [5] is above 100 µM. Further, the Ratio entry on Cytochrome P450 [10] is “<= 100”.

In the case of `O=C1N[C@@H](Cc2ccc(O)c(I)c2)C(=O)N[C@H]1Cc1ccc(O)cc1`, the pKd at Cytochrome P450 [6] is 6.55. The Stability entry at Cytochrome P450 [2] is listed as “Stable”. For the same molecule, the Activity on Cytochrome P450 [7] came out at 98%; at Cytochrome P450 [8] it was 86%. Also, the MIC in series [5] was above 100 µM. The Ratio result on Cytochrome P450 [10] is “<= 100”.

Take `O=C1N[C@@H](Cc2ccc(O)c(F)c2)C(=O)N[C@H]1Cc1ccc(O)cc1`: at Cytochrome P450 [6], the pKd is 4.89. In addition, the Stability entry at Cytochrome P450 [2] was “Stable”. In addition, the Activity is recorded as 36% at Cytochrome P450 [7] and 1.2% on Cytochrome P450 [8]. In addition, in [5], the minimal inhibitory concentration (MIC) was above 100 µM.

On Cytochrome P450 [6], `Cc1cc(C[C@@H]2NC(=O)[C@H](Cc3ccc(O)cc3)NC2=O)ccc1O` showed a negative logarithm of the Kd (pKd) of 5.96. Moreover, at Cytochrome P450 [2], the Stability result is “Stable”. Further, the results for the Activity at Cytochrome P450 [7] and on Cytochrome P450 [8] were 91% and 11%, respectively. Also, the MIC in series [5] was above 100 µM.

Turning to `O=C1N[C@@H](Cc2ccc(F)cc2)C(=O)N[C@H]1Cc1ccc(F)cc1`, at Cytochrome P450 [1], the pKd was 5.20. For the same molecule, at Cytochrome P450 [2], the Stability result is listed as “Stable”. For the same molecule, the Activity on Cytochrome P450 [3] was found to be 1%; at Cytochrome P450 [4] it was 1.5%. Also, in series [5], the minimal inhibitory concentration (MIC) is above 100 µM.

`O=C1N[C@@H](Cc2ccc(O)c(Cl)c2)C(=O)N[C@H]1Cc1ccc(O)cc1` had a negative logarithm of the Kd (pKd) at Cytochrome P450 [6] of 5.82. For the same molecule, the Stability result on Cytochrome P450 [2] is “Stable”. Besides, the Activity at Cytochrome P450 [7] is given as 68%; on Cytochrome P450 [8], 21%. Further, the MIC in [5] is above 100 µM.

`COc1ccc(C[C@@H]2NC(=O)[C@H](Cc3ccc(OC)cc3)NC2=O)cc1`: the pKd on Cytochrome P450 [1] is 4.53. The Stability result on Cytochrome P450 [2] is “Stable”. In addition, the figures for the Activity on Cytochrome P450 [3] and on Cytochrome P450 [4] were 35% and 56%, respectively. Besides, in [5], the minimal inhibitory concentration (MIC) was above 100 µM.

`O=C1N[C@@H](Cc2ccc(O)c(Br)c2)C(=O)N[C@H]1Cc1ccc(O)cc1` gave a pKd at Cytochrome P450 [6] of 6.34. Further, the Stability entry at Cytochrome P450 [2] is given as “Stable”. Also, the Activity is recorded as 85% on Cytochrome P450 [7] and 68% on Cytochrome P450 [8]. Also, in series [5], the MIC was above 100 µM.

`O=C1N[C@H]2Cc3ccc(O)c(c3)-c3cc(ccc3O)C[C@@H]1NC2=O`: the Stability result at Cytochrome P450 [2] was “Unstable”.

Molecule `O=C1N[C@@H](Cc2cc(I)c(O)c(I)c2)C(=O)N[C@H]1Cc1ccc(O)cc1` had a pKd on Cytochrome P450 [6] of 5.04. Moreover, at Cytochrome P450 [2], the Stability entry is “Stable”. Moreover, the Activity was 74% at Cytochrome P450 [7] and 38% on Cytochrome P450 [8]. The MIC in [5] is above 100 µM.

The values are drawn from ChEMBL document CHEMBL4321824, “Structure-Activity Relationships of cyclo(l-Tyrosyl-l-tyrosine) Derivatives Binding to Mycobacterium tuberculosis CYP121: Iodinated Analogues Promote Shift to High-Spin Adduct” (J Med Chem, 2019).
